Measured values reported in ChEMBL document CHEMBL1165898, “Novel chromeno [2,3-b]-pyrimidine derivatives as potential anti-microbial agents” (2010).
≈ marks a conversion by molar mass, not a printed value. Calls of active or inactive are those of the source. The calls are words filed in the database; no cut-off is given here.

How the values were obtained:
Staphylococcus aureus [1] = assay: Antibacterial activity against Staphylococcus aureus after 16 hrs by serial dilution method; format: functional
Escherichia coli [2] = assay: Antibacterial activity against Escherichia coli at 1.6125 to […] after 16 hrs by serial dilution method; format: functional, organism-based
Procedure, shortened: (§1)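 Tube broth dilution MIC in trypticase soya broth. Colonies from a fresh plate were grown 6 h at 37 °C, adjusted to […] with sterile PBS (10⁸ cfu/mL), then diluted 10³-fold in broth to 10⁵ cfu/mL. Compounds were serially diluted across six tubes per organism and 1 mL inoculum was added. Inoculum-only and broth-only controls were run. Incubation was 16 h at 37 °C. MIC was read as no visible growth.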

Pseudomonas aeruginosa [3] = assay: Antibacterial activity against Pseudomonas aeruginosa at 1.6125 to […] after 16 hrs by serial dilution method; format: functional, organism-based; procedure, shortened: as §1
Bacillus subtilis [4] = assay: Antibacterial activity against Bacillus subtilis at 1.6125 to […] after 16 hrs by serial dilution method; format: functional, organism-based; procedure, shortened: as §1
Staphylococcus aureus [5] = assay: Antibacterial activity against Staphylococcus aureus at 1.6125 to […] after 16 hrs by serial dilution method; format: functional, organism-based; procedure, shortened: as §1
Pseudomonas aeruginosa [6] = assay: Antibacterial activity against Pseudomonas aeruginosa after 16 hrs by serial dilution method; format: functional; procedure, shortened: as §1
Bacillus subtilis [7] = assay: Antibacterial activity against Bacillus subtilis after 16 hrs by serial dilution method; format: functional
Escherichia coli [8] = assay: Antibacterial activity against Escherichia coli after 16 hrs by serial dilution method; format: functional

MIC (Staphylococcus aureus [1]) [µg/mL]	MIC (Escherichia coli [2])	MIC (Pseudomonas aeruginosa [3])	MIC (Bacillus subtilis [4])	MIC (Staphylococcus aureus [5])	MIC (Pseudomonas aeruginosa [6]) [µg/mL]	MIC (Bacillus subtilis [7]) [µg/mL]	MIC (Escherichia coli [8]) [µg/mL]	Structure (SMILES)
–	inactive	–	inactive	inactive	25 (≈ 84.4 µM)	–	–	Cc1cnc(Nc2ncnc3c2Cc2ccccc2O3)s1
1.61 (≈ 5.32 µM)	inactive	inactive	–	–	–	1.61 (≈ 5.32 µM)	–	Cc1ccc(C)c(Nc2ncnc3c2Cc2ccccc2O3)c1
–	inactive	inactive	inactive	inactive	–	–	–	Nc1ncnc2c1Cc1ccccc1O2
1.61 (≈ 5.57 µM)	–	inactive	–	–	–	1.61 (≈ 5.57 µM)	25 (≈ 86.4 µM)	c1ccc(CNc2ncnc3c2Cc2ccccc2O3)cc1

More lines, now with the values behind:

Structure (SMILES)	MIC (Staphylococcus aureus [1]) [µg/mL]	MIC (Escherichia coli [2])	MIC (Pseudomonas aeruginosa [3])	MIC (Bacillus subtilis [4])	MIC (Staphylococcus aureus [5])	MIC (Pseudomonas aeruginosa [6]) [µg/mL]	MIC (Bacillus subtilis [7]) [µg/mL]	MIC (Escherichia coli [8]) [µg/mL]
Cc1ccc(Nc2ncnc3c2Cc2ccccc2O3)cc1F	50 (≈ 163 µM)	inactive	inactive	inactive	–	–	–	–
Clc1ccc(Nc2ncnc3c2Cc2ccccc2O3)c(Cl)c1	–	inactive	inactive	inactive	inactive	–	–	–
CO/N=C(\C(=O)N[C@@H]1C(=O)N2C(C(=O)O)=C(CSc3nc(=O)c(O)nn3C)CS[C@H]12)c1csc(N)n1 [CEFTRIAXONE]	3.12 (≈ 5.63 µM)	–	–	–	–	1.61 (≈ 2.91 µM)	1.61 (≈ 2.91 µM)	1.61 (≈ 2.91 µM)
c1ccc(CN2CCC(Nc3ncnc4c3Cc3ccccc3O4)CC2)cc1	1.61 (≈ 4.33 µM)	–	inactive	–	–	–	1.61 (≈ 4.33 µM)	3.12 (≈ 8.39 µM)
Cc1cc(C(F)(F)F)ccc1Nc1ncnc2c1Cc1ccccc1O2	–	inactive	inactive	inactive	inactive	–	–	–
c1ccc2c(c1)Cc1c(Nc3cccc4ccccc34)ncnc1O2	1.61 (≈ 4.96 µM)	inactive	inactive	–	–	–	1.61 (≈ 4.96 µM)	–
Clc1ccc(CNc2ncnc3c2Cc2ccccc2O3)cc1	1.61 (≈ 4.98 µM)	–	inactive	–	–	–	1.61 (≈ 4.98 µM)	50 (≈ 154 µM)
c1ccc2c(c1)Cc1c(NC34CC5CCCC(C3)C5C4)ncnc1O2 (stereo not drawn)	–	–	–	inactive	inactive	50 (≈ 150 µM)	–	50 (≈ 150 µM)
